Experimental findings from publication PMC3070847 (Bioorganic & medicinal chemistry letters, 2011) are described below.

Usually IC50 stands for the concentration that inhibits the measured activity by half. A higher IC50 goes with weaker potency in that assay.

Where only a bound is given, the exact number is not on record here.

In this experiment the target is HIV-1 IN (Human immunodeficiency virus type 1 group M subtype B, UniProt P04585). In words: Biochemical gel assay of HIV-1 IN. The conditions noted are these: IN IC50 3'-P, 3' processing function. The method, boiled down:
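Recombinant HIV-1 integrase was used as the enzyme in the biochemical evaluation.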
For `CCc1c(C(=O)c2ccccc2)n(COCc2ccccc2)c(=O)n(O)c1=O` [Compound 17], the IC50 was greater than 111 µM. In the case of `CCc1c(C(=O)c2ccccc2)n(COCc2ccc(F)cc2)c(=O)n(O)c1=O` [Compound 18], the IC50 was greater than 111 µM. Under `CCc1c(C(=O)c2cc(C)cc(C)c2)n(COCc2ccc(F)cc2)c(=O)n(O)c1=O` [Compound 19] stands greater than 111 µM; under `CCc1c(C(=O)c2cc(C)cc(C)c2)n(COCc2ccccc2)c(=O)n(O)c1=O` [Compound 20], greater than 111 µM; under `CCc1c(C(=O)c2ccccc2)n(COCCc2ccc(F)cc2)c(=O)n(O)c1=O` [Compound 21], greater than 111 µM.

Compound `CCc1c(C(=O)c2cc(C)cc(C)c2)n(COCCc2ccc(F)cc2)c(=O)n(O)c1=O` [Compound 22] came in with a 50% inhibitory concentration (IC50) greater than 111 µM. In turn, `CCOCn1c(C(=O)c2ccccc2)c(CC)c(=O)n(O)c1=O` [Compound 23] showed an IC50 greater than 111 µM.

Regarding `CCOCn1c(C(=O)c2cc(C)cc(C)c2)c(CC)c(=O)n(O)c1=O` [Compound 24], the IC50 is greater than 111 µM.
